# Test results as given in ChEMBL document CHEMBL1144182, “Antimicrobial and cytotoxic arylazoenamines. Part III: antiviral activity of selected classes of arylazoenamines” (Bioorg Med Chem, 2008).
# Active and inactive are the calls of the source. How the calls were made is not given here.
# How the values were obtained:
# [1] = tested on: Human immunodeficiency virus 1; assay: Antiviral activity against HIV1 infected in MT4 cells assessed as virus-induced cytopathogenicity after 4 days; type: functional, organism-based
# [2] = Cytotoxicity against mock-infected BHK cells assessed as reduction in cell viability after 96 hrs by MTT assay; type: cell-based, Mesocricetus auratus; conditions: hamster
# Method in brief: (§1)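 Cytotoxicity run in parallel with the antiviral assays. MDBK seeded at 6 × 10^5 and BHK at 1 × 10^6 cells/mL in maintenance medium with or without serial compound dilutions. Incubated 48–96 h at 37 °C, 5% CO2, then viability read by MTT. CC50 is the concentration reducing mock-infected cell viability by 50%.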
# [3] = Cytotoxicity against mock-infected MDBK cells assessed as reduction in cell viability after 96 hrs by MTT assay; type: cell-based, Bos taurus; conditions: cattle; method in brief: as §1
# Yellow fever virus = assay: Antiviral activity against YFV infected in BHK21 cells assessed as protection against virus-induced cytopathogenicity after 4 days by MTT assay; type: functional, organism-based; conditions: BHK-21, 96 h
# Method in brief: (§2)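 MDBK (BVDV) or BHK-21 (YFV) cells were seeded at 3 × 10^4 or 5 × 10^4 cells/well respectively and grown overnight to confluent monolayers at 37 °C in 5% CO2. Monolayers were infected at m.o.i. 0.01 in serum-free medium. After 1 h, MEM Earle's with 1% FCS was added, with or without serial compound dilutions. After 3–4 days at 37 °C, viability was read by MTT. EC50 was taken as 50% protection from virus-induced cytopathogenicity.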
# [4] = Cytotoxicity against mock-infected african green monkey Vero76 cells assessed as reduction in cell viability after 96 hrs by MTT assay; type: cell-based, Vero; conditions: chlorocebus sabaeus
# Coxsackievirus B2 = assay: Antiviral activity against CVB2 infected in Vero76 cells assessed as reduction in virus plaque formation after 4 days by MTT assay; type: functional, organism-based; conditions: Enterovirus B, Vero 76, 96 h
# [5] = tested on: Vesicular stomatitis virus; assay: Antiviral activity against VSV infected in Vero76 cells assessed as reduction in virus plaque formation after 4 days by MTT assay; type: functional, organism-based; conditions: Vero 76
# [6] = Cytotoxicity against mock-infected human MT4 cells assessed as reduction in cell viability after 96 hrs by MTT assay; type: cell-based
# Method in brief: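 Exponentially growing MT-4 cells seeded at 1 × 10^5 cells/mL in RPMI-1640 with 10% FCS, penicillin and streptomycin, with or without serial compound dilutions. Incubated at 37 °C, 5% CO2; viability read by MTT after 96 h. CC50 is the concentration reducing mock-infected cell viability by 50%.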
# [7] = tested on: Mammalian orthoreovirus 1; assay: Antiviral activity against Reo virus 1 infected in BHK21 cells assessed as protection against virus-induced cytopathogenicity after 4 days by MTT assay; type: functional, organism-based; conditions: Mammalian orthoreovirus 1, BHK-21, 96 h
# [8] = tested on: Respiratory syncytial virus; assay: Antiviral activity against RSV infected in Vero76 cells assessed as reduction in virus plaque formation after 4 days by MTT assay; type: functional, organism-based; conditions: human respiratory syncytial virus, Vero 76, 96 h
# Vaccinia virus = assay: Antiviral activity against VV infected in Vero76 cells assessed as reduction in virus plaque formation after 4 days by MTT assay; type: functional, organism-based; conditions: Orthopoxvirus vaccinia; Vero 76
# [9] = tested on: Bovine viral diarrhea virus 1; assay: Antiviral activity against BVDV infected in MDBK cells assessed as protection against virus-induced cytopathogenicity after 4 days by MTT assay; type: functional, organism-based; conditions: Bovine viral diarrhea virus isolates and strains, 96 h; method in brief: as §2
# Poliovirus 1 = assay: Antiviral activity against Sb1 virus infected in Vero76 cells assessed as reduction in virus plaque formation after 4 days by MTT assay; type: functional, organism-based; conditions: Enterovirus C, Sabin, Vero 76, 96 h
# Human alphaherpesvirus 1 = assay: Antiviral activity against HSV1 infected in Vero76 cells assessed as reduction in virus plaque formation after 4 days by MTT assay; type: functional, organism-based; conditions: Human alphaherpesvirus 1, Vero 76, 96 h
# Pseudomonas aeruginosa = assay: Antimicrobial activity against Pseudomonas aeruginosa; type: functional
# Candida = assay: Antimicrobial activity against Candida
Structure (SMILES),Activity [1],CC50 at 96 h [2] [µM],CC50 at 96 h [3] [µM],EC50 (Yellow fever virus) [µM],CC50 at 96 h [4] [µM],EC50 (Coxsackievirus B2) [µM],Activity [5],CC50 at 96 h [6] [µM],EC50 [7] [µM],EC50 [8] [µM],Activity (Vaccinia virus),EC50 [9] [µM],EC50 (Poliovirus 1) [µM],EC50 (Human alphaherpesvirus 1) [µM],MIC (Pseudomonas aeruginosa) [µg/mL],MIC (Candida) [µg/mL]
CN1C=C(/N=N/c2ccc(Br)cc2)CCC1,inactive,> 100,> 100,100,100,> 100,inactive,83,76,18,inactive,60,> 100,–,–,–
CN1CCC/C1=C\N=N\c1ccc(F)c(C(F)(F)F)c1,inactive,41,> 100,> 41,> 100,71,inactive,11,–,> 100,inactive,100,> 100,60,–,–
CN1CCC/C1=C\N=N\c1ccc(Cl)c(Cl)c1,inactive,23,90,> 23,100,> 100,inactive,39,–,> 100,inactive,16,53,40,–,–
FC(F)(F)c1cc(/N=N\C2=C3CCCN3CCC2)ccc1Cl,inactive,51,21,> 51,100,9,inactive,30,–,> 100,inactive,> 21,12,33,–,–
CCn1cc(C(=O)O)c(=O)c2cc(F)c(N3CCNCC3)cc21 [NORFLOXACIN],–,–,–,–,–,–,–,–,–,–,–,–,–,–,4,–
Clc1ccc(COC(Cn2ccnc2)c2ccc(Cl)cc2Cl)c(Cl)c1.O=[N+]([O-])O (stereo unspecified) [MICONAZOLE NITRATE],–,–,–,–,–,–,–,–,–,–,–,–,–,–,–,0.25
FC(F)(F)c1cc(/N=N\C2=C3CCCCN3CCC2)ccc1Br,inactive,> 100,> 100,80,100,42,inactive,34,–,> 100,inactive,61,25,25,–,–
Fc1ccc(/N=N\C2=C3CCCCN3CCC2)cc1,inactive,> 100,56,100,> 100,27,inactive,94,34,> 100,inactive,> 56,> 100,–,–,–
Cc1ccc(/N=N/C2=CN(C)CCC2)cc1,inactive,> 100,> 100,> 100,71,> 71,inactive,> 100,–,> 71,inactive,> 100,25,–,–,–
CN1C=C(/N=N/c2ccc(Cl)cc2)CCC1,inactive,> 100,58,> 100,90,5,inactive,> 100,32,20,inactive,> 58,8,–,–,–
FC(F)(F)c1cccc(N2CCN(/C=C/N=N/c3ccccc3)CC2)c1,inactive,43,9,9,11,> 11,inactive,30,–,4,inactive,> 9,> 11,–,–,–
CN1C=C(/N=N/c2ccc([N+](=O)[O-])cc2)CCC1,inactive,> 100,62,> 100,> 100,> 100,inactive,> 100,–,> 100,inactive,11,> 100,–,–,–
CN1C=C(/N=N/c2ccccc2Cl)CCC1,inactive,> 100,> 100,> 100,> 100,> 100,inactive,> 100,–,> 100,inactive,100,8,–,–,–
